ChEMBL document CHEMBL5506013, “Mitochondria-Selective Dicationic Small-Molecule Ligand Targeting G-Quadruplex Structures for Human Colorectal Cancer Therapy” (J Med Chem, 2024)
The source made the active and inactive calls. No cut-off for these calls is given here.

Legend:
[1] = target: Quadruplex DNA; experiment: Binding affinity to mito 78 G4 DNA (unknown origin) assessed as dissociation constant measured upto 450 secs by surface plasmon resonance assay; assay type: nucleic-acid assay
[2] = target: Quadruplex DNA; experiment: Binding affinity to mito 55 G4 DNA (unknown origin) assessed as dissociation constant measured upto 450 secs by surface plasmon resonance assay; assay type: nucleic-acid assay
Method in brief: (§1)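 Surface plasmon resonance in buffer at 25 °C. Four G4-mtDNAs (Mito 78, Mito 55, Mito 29, Mito 0.5-16) and the hairpin HP19 served as substrates. Kd was derived from the sensorgrams.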

[3] = target: Quadruplex DNA; experiment: Binding affinity to mito 29 G4 DNA (unknown origin) assessed as dissociation constant measured upto 450 secs by surface plasmon resonance assay; assay type: nucleic-acid assay; method in brief: as §1
[4] = target: Quadruplex DNA; experiment: Binding affinity to mito 0.5-16 G4 DNA (unknown origin) assessed as dissociation constant measured upto 450 secs by surface plasmon resonance assay; assay type: nucleic-acid assay; method in brief: as §1
[5] = target: DNA; experiment: Binding affinity to HP19 DNA (non-G4 DNA) (unknown origin) assessed as dissociation constant measured upto 450 secs by surface plasmon resonance assay; assay type: nucleic-acid assay; method in brief: as §1
[6] = test system: HCT-116; experiment: Antiproliferative activity against human HCT-116 cells measured after 48 hrs by MTT assay; assay type: functional, cell-based; conditions: for IC50: HCT-116, 48 h
Method in brief: (§2)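 Cells exposed to the ligands for 48 h. Viability was read by MTT, and the IC50 was derived from the response.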

[7] = test system: LoVo; experiment: Antiproliferative activity against human LoVo cells measured after 48 hrs by MTT assay; assay type: functional, cell-based; method in brief: as §2
[8] = test system: HeLa; experiment: Antiproliferative activity against human HeLa cells measured after 48 hrs by MTT assay; assay type: functional, cell-based; method in brief: as §2
[9] = test system: HepG2; experiment: Antiproliferative activity against human HepG2 cells measured after 48 hrs by MTT assay; assay type: functional, cell-based; conditions: HepG2, 48 h; method in brief: as §2
[10] = test system: PANC-1; experiment: Antiproliferative activity against human PANC-1 cells measured after 48 hrs by MTT assay; assay type: functional, cell-based; conditions: PANC-1, 48 h; method in brief: as §2
[11] = test system: MDA-MB-231; experiment: Antiproliferative activity against human MDA-MB-231 cells measured after 48 hrs by MTT assay; assay type: functional, cell-based; conditions: MDA-MB-231, 48 h; method in brief: as §2
[12] = (§3) Antiproliferative activity against human HFF-1 cells measured after 48 hrs by MTT assay; assay type: toxicity, cell-based; conditions: HFF-1 cells; method in brief: as §2
[13] = (§4) Antiproliferative activity against human BJ cells measured after 48 hrs by MTT assay; assay type: toxicity, cell-based; conditions: BJ cells; method in brief: as §2
[14] = test system: HFF-1; experiment: as §3; assay type: toxicity, cell-based; conditions: hff-1, 48 h, time 48 hrs; method in brief: as §2
[15] = test system: BJ; experiment: as §4; assay type: toxicity, cell-based; conditions: bj, 48 h; method in brief: as §2
[16] = test system: Quadruplex DNA; experiment: Binding affinity to mito 29 G4 DNA (unknown origin) at 5 uM by fluorescence titration based analysis; assay type: nucleic-acid assay
Method in brief: (§5)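 Oligonucleotides were pre-annealed at 95 °C for 10 min, then cooled slowly. Ligand (5 uM) was mixed with 20 uM DNA in buffer. Emission was collected over 550–800 nm, and enhancement was taken at 650 nm as F/F0.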

[17] = test system: Quadruplex DNA; experiment: Binding affinity to mito 56 G4 DNA (unknown origin) at 5 uM by fluorescence titration based analysis; assay type: nucleic-acid assay; method in brief: as §5
[18] = test system: Quadruplex DNA; experiment: Binding affinity to mito 132 G4 DNA (unknown origin) at 5 uM by fluorescence titration based analysis; assay type: nucleic-acid assay; method in brief: as §5
[19] = test system: Quadruplex DNA; experiment: Binding affinity to mito 05-15 G4 DNA (unknown origin) at 5 uM by fluorescence titration based analysis; assay type: nucleic-acid assay; method in brief: as §5
[20] = test system: Quadruplex DNA; experiment: Binding affinity to mito 05-18 G4 DNA (unknown origin) at 5 uM by fluorescence titration based analysis; assay type: nucleic-acid assay; method in brief: as §5
[21] = test system: Quadruplex DNA; experiment: Binding affinity to mito 81 G4 DNA (unknown origin) at 5 uM by fluorescence titration based analysis; assay type: nucleic-acid assay
Method in brief: (§6)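 Fluorescence titration in buffer. Ligand at 5 uM mixed with 20 uM pre-annealed DNA (95 °C for 10 min, slow cooling). Emission collected at 550-800 nm and monitored at 650 nm. Result reported as fold enhancement F/F0 over ligand alone.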

[22] = test system: Quadruplex DNA; experiment: Binding affinity to mito 78 G4 DNA (unknown origin) at 5 uM by fluorescence titration based analysis; assay type: nucleic-acid assay; method in brief: as §6
[23] = Drug uptake in living human HCT-116 cells assessed as increase in fluorescent signal in subnuclear region at 4 uM incubated for 1 hrs by Hoechst33342 staining based analysis; assay type: ADME, cell-based; conditions: hct-116, 1 h
[24] = Drug uptake in living human HCT-116 cells at 4 uM incubated for 1 hrs by Hoechst33342 staining based analysis; assay type: ADME, cell-based; conditions: hct-116, 1 h

Structure (SMILES) | Kd [1] [µM] | Kd [2] [µM] | Kd [3] [µM] | Kd [4] [µM] | Kd [5] [µM] | IC50 [6] [µM] | IC50 [7] [µM] | IC50 [8] [µM] | IC50 [9] [µM] | IC50 [10] [µM] | IC50 [11] [µM] | IC50 at 48 h [12] [µM] | IC50 at 48 h [13] [µM] | other results
C(=C\c1ccc2ccccc2[n+]1CCCCCCCC[n+]1c(/C=C/c2cc3ccccc3[nH]2)ccc2ccccc21)/c1cc2ccccc2[nH]1 | 1.84 | 0.22 | 0.14 | > 2 | > 2 | 8 | > 40 | 34.6 | 37.3 | > 40 | > 40 | > 40 | > 40 | –
C(=C\c1ccc2ccccc2[n+]1CCCCCCCC[n+]1c(/C=C/c2ccc(N3CCOCC3)cc2)ccc2ccccc21)/c1ccc(N2CCOCC2)cc1 | 0.12 | 0.47 | 0.24 | 0.28 | 1.86 | 29.2 | 35.4 | > 40 | > 40 | > 40 | > 40 | > 40 | > 40 | –
C[n+]1c(/C=C/c2ccc(N3CCCCC3)cc2)ccc2ccccc21.[I-] | – | – | – | – | – | – | – | – | – | – | – | – | – | Activity [6]: inactive; Activity [14]: Toxic; Activity [15]: Toxic; Activity [16]: Active; Activity [17]: Active; Activity [18]: Active; Activity [19]: Active; Activity [20]: Active; Activity [21]: Active; Activity [22]: Active; Drug uptake [23]: Active; Drug uptake [24]: Not Active
CCCC[n+]1c(/C=C/c2ccc(N3CCCCC3)cc2)ccc2ccccc21.[I-] | – | – | – | – | – | – | – | – | – | – | – | – | – | Activity [6]: inactive; Activity [14]: Toxic; Activity [15]: Toxic; Activity [16]: Active; Activity [17]: Active; Activity [18]: Active; Activity [19]: Active; Activity [20]: Active; Activity [21]: Active; Activity [22]: Active; Drug uptake [23]: Active; Drug uptake [24]: Not Active
Cc1ccc(/C=C/c2ccc3ccccc3[n+]2CCCCCCCC[n+]2c(/C=C/c3ccc(C)cc3)ccc3ccccc32)cc1 | 0.07 | 0.91 | 0.72 | 1.17 | > 2 | 27.4 | > 40 | > 40 | > 40 | > 40 | > 40 | > 40 | > 40 | –
CCn1c2ccccc2c2cc(/C=C/c3ccc4ccccc4[n+]3CCCCCCCC[n+]3c(/C=C/c4ccc5c(c4)c4ccccc4n5CC)ccc4ccccc43)ccc21 | 0.02 | 0.52 | 0.21 | 0.96 | > 2 | 8.5 | > 40 | 32.1 | 25.3 | > 40 | > 40 | > 40 | > 40 | –
C(=C\c1ccc2ccccc2[n+]1CCCCCCCC[n+]1c(/C=C/c2c[nH]c3ccccc23)ccc2ccccc21)/c1c[nH]c2ccccc12 | 0.08 | 0.61 | 0.23 | 0.25 | > 2 | 19.8 | > 40 | 23.3 | > 40 | > 40 | > 40 | > 40 | > 40 | –
C(=C\c1ccc2ccccc2[n+]1CCCCCCCC[n+]1c(/C=C/c2ccccc2)ccc2ccccc21)/c1ccccc1 | 0.29 | 0.58 | 0.5 | 1.02 | > 2 | > 40 | > 40 | > 40 | > 40 | > 40 | > 40 | 28.3 | > 40 | –
CSc1ccc(/C=C/c2ccc3ccccc3[n+]2CCCCCCCC[n+]2c(/C=C/c3ccc(SC)cc3)ccc3ccccc32)cc1 | 0.05 | 0.46 | 0.34 | 0.15 | > 2 | 24.7 | > 40 | > 40 | > 40 | > 40 | > 40 | 34.7 | > 40 | –
CN(C)c1ccc(/C=C/c2ccc3ccccc3[n+]2CCCCCCCC[n+]2c(/C=C/c3ccc(N(C)C)cc3)ccc3ccccc32)cc1 | 0.03 | 0.13 | 0.14 | 0.11 | > 2 | 17.2 | 15.4 | 29.5 | > 40 | > 40 | > 40 | 22.7 | > 40 | –
C(=C\c1ccc2ccccc2[n+]1CCCCCCCC[n+]1c(/C=C/c2ccc(N3CCCC3)cc2)ccc2ccccc21)/c1ccc(N2CCCC2)cc1 | 0.13 | 0.17 | 0.15 | 0.41 | > 2 | 5.4 | 15 | 22.1 | > 40 | 20.5 | > 40 | 31.1 | 31.4 | –
